Assays:
[1] = target: T1, Regulatory protein BlaR1 (Bacillus licheniformis) (UniProt P12287); experiment: Beta-lactamase induction in Bacillus licheniformis
T1 sequence (whole entry): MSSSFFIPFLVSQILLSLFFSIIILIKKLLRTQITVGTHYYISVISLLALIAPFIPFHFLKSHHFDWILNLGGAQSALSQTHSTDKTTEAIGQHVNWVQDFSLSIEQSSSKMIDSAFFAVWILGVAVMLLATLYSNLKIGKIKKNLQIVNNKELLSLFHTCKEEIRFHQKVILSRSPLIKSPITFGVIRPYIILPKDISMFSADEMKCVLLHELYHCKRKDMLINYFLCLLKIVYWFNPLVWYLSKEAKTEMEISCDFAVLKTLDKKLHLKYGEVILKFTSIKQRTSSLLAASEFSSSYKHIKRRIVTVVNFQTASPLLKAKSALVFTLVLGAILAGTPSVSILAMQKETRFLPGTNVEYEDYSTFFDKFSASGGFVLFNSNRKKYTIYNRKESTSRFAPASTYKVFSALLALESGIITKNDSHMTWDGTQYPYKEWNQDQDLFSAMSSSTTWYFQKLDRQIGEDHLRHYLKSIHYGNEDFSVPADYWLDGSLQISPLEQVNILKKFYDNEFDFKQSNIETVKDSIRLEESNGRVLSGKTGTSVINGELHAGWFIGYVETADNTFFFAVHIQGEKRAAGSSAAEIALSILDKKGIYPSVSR
In short: (§1)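 Ethanol-stopped IPNS reactions (peptide 0.3 mM, 25 °C) were mixed 1:1 with log-phase B. licheniformis ATCC 14580 diluted to 30 Klett units and incubated for 2 h at 30 °C. Tylosin was added, then after 15 min nitrocefin, with A492 read over 30 min. β-Lactam was quantified by β-lactamase synthesis relative to penicillin G.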

[2] = target: T2, Isopenicillin N synthase (Penicillium chrysogenum) (UniProt P08703); experiment: Anti-micrococcus luteus activity was tested for inhibition of isopenicillin N synthetase.; details: Penicillium chrysogenum (Penicillium notatum)
T2 sequence (whole entry): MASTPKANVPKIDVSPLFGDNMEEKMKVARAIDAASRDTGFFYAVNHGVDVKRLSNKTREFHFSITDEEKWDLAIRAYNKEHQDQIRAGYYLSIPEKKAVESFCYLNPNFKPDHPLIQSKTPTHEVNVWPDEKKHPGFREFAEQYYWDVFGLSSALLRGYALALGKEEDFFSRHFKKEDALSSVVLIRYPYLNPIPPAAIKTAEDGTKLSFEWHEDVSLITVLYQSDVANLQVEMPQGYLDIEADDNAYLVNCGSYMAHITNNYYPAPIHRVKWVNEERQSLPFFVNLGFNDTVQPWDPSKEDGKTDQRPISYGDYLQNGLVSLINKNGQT
In short: (§2)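 Peptide added at a known amount to a standard IPNS reaction mixture with ACV as substrate before starting the reaction with enzyme. Applied to peptides not converted to an anti-M. luteus product. Percent inhibition derived from the ratio of reaction rates with and without the peptide.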

[3] = tested on: Micrococcus luteus; experiment: The compound was tested for the antibiotic activity against Micrococcus luteus(ATCC 9341 stain); no; format: functional, organism-based
In short: (§3)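 Peptides at 0.3 mM incubated with purified IPNS in Tris-HCl pH 8.0 containing KCl, MgSO4, FeSO4, ascorbate and DTT, at 25 °C for 2–20 min in quadruplicate, then stopped with ethanol. Samples with and without penicillinase went into wells on M. luteus ATCC 9341 lawns, incubated overnight at 37 °C, and inhibition zones were read. Peptides giving no product were retested for 1 h at 3 mM.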

[4] = target: T2, Isopenicillin N synthase (Penicillium chrysogenum); experiment: Anti Micrococcus luteus activity was tested for inhibition of Isopenicillin N synthetase (isopenicillin N synthase); yes; in short: as §2
[5] = tested on: Micrococcus luteus; experiment: In vitro antibiotic activity against Micrococcus luteus(ATCC 9341 stain).; format: functional, organism-based; in short: as §3
[6] = Antibiotic activity against Micrococcus luteus (ATCC 9341 strain); format: functional; in short: as §3
[7] = target: T2, Isopenicillin N synthase (Penicillium chrysogenum); experiment: Anti Micrococcus luteus activity was tested for inhibition of IPNS (isopenicillin N synthase); no; in short: as §2
[8] = target: T1, Regulatory protein BlaR1 (Bacillus licheniformis); experiment: The compound was tested for Beta-lactamase induction in B. licheniformis; +; in short: as §1

SMILES	Beta-lactamase induction [1]	Activity [2]	Activity [4]	Antibiotic activity [6]	other results
CC(C)[C@@H](NC(=O)[C@H](CS)NC(=O)CCC[C@H](N)C(=O)O)C(=O)O	+	No activity			
N[C@@H](CCCC(=O)NC(CSSCC(NC(=O)CCC[C@H](N)C(=O)O)C(=O)N[C@H](Cc1ccc(O)cc1)C(=O)O)C(=O)N[C@H](Cc1ccc(O)cc1)C(=O)O)C(=O)O (stereo partly specified)			Yes		Antibiotic activity [3]: No activity
CC(C)[C@@H](NC(=O)[C@H](CSSC[C@H](NC(=O)Cc1cccc(N)c1)C(=O)N[C@@H](C(=O)O)C(C)C)NC(=O)Cc1cccc(N)c1)C(=O)O	+	No activity			Antibiotic activity [5]: Yes
N[C@@H](CCCC(=O)NC(CSSCC(NC(=O)CCC[C@H](N)C(=O)O)C(=O)N[C@H](CCl)C(=O)O)C(=O)N[C@H](CCl)C(=O)O)C(=O)O (stereo partly specified)			Yes	No activity	
CC(O)[C@@H](NC(=O)C(CSSCC(NC(=O)CCC[C@H](N)C(=O)O)C(=O)N[C@@H](C(=O)O)C(C)O)NC(=O)CCC[C@H](N)C(=O)O)C(=O)O (stereo partly specified)		No activity			Antibiotic activity [3]: No activity
CC(C)[C@@H](NC(=O)[C@@H](N)CSSC[C@H](N)C(=O)N[C@@H](C(=O)O)C(C)C)C(=O)O			Yes	No activity	
CC(C)[C@@H](NC(=O)[C@H](CSSC[C@H](NC(=O)CCCCCCN)C(=O)N[C@@H](C(=O)O)C(C)C)NC(=O)CCCCCCN)C(=O)O	+	No activity			Antibiotic activity [5]: Yes
N[C@@H](CCCC(=O)N[C@@H](CSSC[C@H](NC(=O)CCC[C@H](N)C(=O)O)C(=O)N[C@H](C(=O)O)C(C(F)(F)F)C(F)(F)F)C(=O)N[C@H](C(=O)O)C(C(F)(F)F)C(F)(F)F)C(=O)O			Yes	No activity	
N[C@@H](CCCC(=O)N[C@@H](CSSC[C@H](NC(=O)CCC[C@H](N)C(=O)O)C(=O)NC(C(=O)O)C(C(F)(F)F)C(F)(F)F)C(=O)NC(C(=O)O)C(C(F)(F)F)C(F)(F)F)C(=O)O (stereo in doubt; 62)			Yes	No activity	
CC(C)[C@@H](NC(=O)[C@H](CSSC[C@H](NC(=O)CCCCN)C(=O)N[C@@H](C(=O)O)C(C)C)NC(=O)CCCCN)C(=O)O					Activity [7]: No activity; Beta-lactamase induction [8]: +; Antibiotic activity [5]: Yes
CC(C)[C@@H](NC(=O)[C@H](CSSC[C@H](NC(=O)C(N)c1cccc(C(=O)O)c1)C(=O)N[C@@H](C(=O)O)C(C)C)NC(=O)C(N)c1cccc(C(=O)O)c1)C(=O)O (stereo partly specified)	+	No activity		No activity	
N[C@@H](CCCC(=O)N[C@@H](CS)C(=O)NCC(=O)O)C(=O)O			Yes	No activity	
CC(C)[C@@H](NC(=O)[C@H](CSSC[C@H](NC(=O)OCc1ccccc1)C(=O)N[C@@H](C(=O)O)C(C)C)NC(=O)OCc1ccccc1)C(=O)O	+	No activity		No activity	
CC(C)[C@@H](NC(=O)[C@H](CSSC[C@H](NC(=O)CCCCCN)C(=O)N[C@@H](C(=O)O)C(C)C)NC(=O)CCCCCN)C(=O)O	+	No activity			Antibiotic activity [5]: Yes
CC(C)[C@@H](NC(=O)[C@H](CSSC[C@H](NC(=O)CCC[C@H](N)C(=O)O)C(=O)N[C@@H](C(=O)O)C(C)C)NC(=O)CCC[C@H](N)C(=O)O)C(=O)O	+	No activity			Antibiotic activity [5]: Yes
N[C@@H](CCCC(=O)N[C@@H](CSSC[C@H](NC(=O)CCC[C@H](N)C(=O)O)C(=O)NC(C(=O)O)C(C(F)(F)F)C(F)(F)F)C(=O)NC(C(=O)O)C(C(F)(F)F)C(F)(F)F)C(=O)O (stereo in doubt; 63)			Yes	No activity	
CC(C)[C@@H](NC(=O)[C@H](CS)NC(=O)Cc1ccc(O)cc1)C(=O)O	+	No activity		No activity	
N[C@@H](CCCC(=O)NC(CSSCC(NC(=O)CCC[C@H](N)C(=O)O)C(=O)N[C@H](Cc1c[nH]c2ccccc12)C(=O)O)C(=O)N[C@H](Cc1c[nH]c2ccccc12)C(=O)O)C(=O)O (stereo partly specified)			Yes	No activity	
CC(C)[C@@H](NC(=O)[C@H](CO)NC(=O)CCC[C@H](N)C(=O)O)C(=O)O	+	No activity		No activity	
CC(C)[C@@H](NC(=O)[C@H](CS)NC(=O)CCC[C@@H](N)C(=O)O)C(=O)O	+	No activity			Antibiotic activity [5]: Yes
CC(C)[C@@H](NC(=O)[C@H](C)NC(=O)CCC[C@H](N)C(=O)O)C(=O)O	+	No activity		No activity	
CC(C)[C@@H](NC(=O)[C@H](CSSC[C@H](NC(=O)[C@@H]1CCCN1)C(=O)N[C@@H](C(=O)O)C(C)C)NC(=O)[C@@H]1CCCN1)C(=O)O				No activity	Activity [7]: No activity
CC(C)[C@@H](NC(=O)[C@@H](CS)NC(=O)CCC[C@H](N)C(=O)O)C(=O)O	+	No activity		No activity	
CC(C)[C@@H](NC(=O)[C@H](CSSC[C@H](NC(=O)c1cccc(C(N)C(=O)O)c1)C(=O)N[C@@H](C(=O)O)C(C)C)NC(=O)c1cccc(C(N)C(=O)O)c1)C(=O)O (stereo partly specified)	+	No activity			Antibiotic activity [5]: Yes
